# Bioassay records: PubChem BioAssay, several laboratories
# MEKK2 WT-MEK5: raises or lowers MEK5 binding to wildtype human MEKK2 PB1 domain | bead flow cytometry, Alexa488-MEK5 binding to MEKK2 WT; actives lie on both sides | binding response (% of control), % at 10 µM | 290,000 tested, 1.1% active; in the data active = binding response below about 67% or above about 130%
# UBC13 inh: inhibitors of human UBC13 polyubiquitin chain formation; P61088; TR-FRET; inhibition, % at 20 µM; 330,000 tested, 0.47% active; AID 485273; in the data active = inhibition above about 45%, passing the limit was not always enough
# MEKK2mut PB1 HTS: signal of MEK5 binding to mutant human MEKK2 PB1 domain. bead flow cytometry, Alexa488-MEK5 binding to MEKK2 mutant. percent response, % at 10 µM. 290,000 tested, 0.35% active. AID 1530; in the data active = percent response above about 24%, passing the limit was not always enough
# Apaf-1 inh: human Apaf-1 inhibition; O14727; reconstituted apoptosome caspase-3 activity, DEVD-Rh110 fluorescence; inhibition, % at 20 µM; 330,000 tested, 0.71% active; AID 489030; active = inhibition of at least 40% at 20 µM;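 also: plate controls were DMSO wells for no effect and DEVD-CHO caspase inhibitor wells for full effect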
#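 System: reconstituted apoptosome with Apaf-1, cytochrome c, caspase-9, procaspase-3, dATP; Signal: Rh110 fluorescence intensity; Schedule: 30 min compound preincubation, 50 min activation, room temperature; Reagent: cytochrome c trigger plus (Z-DEVD)2-Rh110 caspase-3 substrate.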
# Pemphigus Ab inh: blocks pemphigus antibody binding to human desmoglein-3; P32926; DSG3-coupled beads, scFv-anti-DSG3-GFP binding, flow cytometry; hits give low values; binding (percent of control), % at 10 µM; 310,000 tested, 0.48% active; AID 588358;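 active = binding more than 3 SD below its plate's average and above zero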;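 also: hits lower antibody fragment binding to DSG3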
# MEKK3 PB1 HTS: modulators (inhibitors or enhancers) of MEK5 binding to human MEKK3 PB1 domain; 290,000 tested, 1.4% active; bead-based flow cytometry, Alexa488-MEK5 binding to MEKK3; actives lie on both sides; 0 = blocked by unlabeled MEK5, 100 = vehicle; Q99759; binding response (% of control), % at 10 µM;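 active = binding response more than 3 SD above or below the average of its plate-row segment, actives on both sides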;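 also: Alexa488 bead fluorescence after subtracting the streptavidin-only scavenger bead signal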
# MEKK2wt confirm: raises or lowers MEK5 binding to wildtype human MEKK2, retest. shares compounds with MEKK3 PB1 HTS. bead flow cytometry, Alexa488-MEK5 binding to MEKK2 WT; actives lie on both sides. binding response (% of control), % at 10 µM. 5,900 tested, 2.4% active. AID 1892; in the data active = binding response below about 16% or above about 210%; inactive = in between
# MEKK2mut-MEK5: signal of MEK5 binding to mutant human MEKK2, retest. shares compounds with MEKK3 PB1 HTS. bead flow cytometry, Alexa488-MEK5 binding to MEKK2 mutant. percent response, % at 10 µM. 5,900 tested, 2% active. AID 1893; in the data active = percent response mostly above about 71%, no sharp cut-off; inactive = mostly below about 38%;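 also: higher means compound restores mutant binding toward wildtype level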
# MEKK3 confirm: confirmation of inhibitors of MEK5 binding to human MEKK3. 5,900 tested, 1.8% active. bead flow cytometry, Alexa488-MEK5 binding to MEKK3; hits give low values. shares compounds with MEKK3 PB1 HTS. AID 1894. binding response (% of control), % at 10 µM;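 active = binding response below 72% of control, or above a set upper limit, though filed actives all read lower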;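 also: 100% = DMSO only wells and 0% = binding blocked by excess unlabeled MEK5; lower values mean stronger disruption of MEK5 binding to MEKK3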
# * hit, by the source's call; . = no result shown; + = active, no number; [ ] = dose if it differs, or a comment. In the library only some 3.2% were active in any assay of this set; here they are far more common.
SMILES,MEKK2 WT-MEK5,UBC13 inh,MEKK2mut PB1 HTS,Apaf-1 inh,Pemphigus Ab inh,MEKK3 PB1 HTS,MEKK2wt confirm,MEKK2mut-MEK5,MEKK3 confirm
CC(=O)Nc1ccc(-c2nnc(SCC(=O)n3c4c(c5ccccc53)CCCC4)n2C)cc1,101,.,2,.,103,100,.,.,.
Cc1ccc2sc(N(CCCN(C)C)C(=O)c3nc4ccccc4s3)nc2c1C,144*,22,33,-2,108,103,196,63,111
CCOc1ccc(Br)cc1S(=O)(=O)Nc1cccc(S(=O)(=O)Nc2ccccc2C(=O)O)c1,.,-1,.,-3,.,.,.,.,.
CCN(CC)CCNC(=S)NC(=O)c1cn(-c2ccccc2)nc1-c1ccc(OC)cc1,148*,21,28,18,111,107,138,21,109
Cc1nc2ccccn2c1C(=O)N=Nc1c(O)[nH]c2ccccc12,106,-10,2,-6,94,139*,102,1,103
COc1ccc(/C=C2/Sc3ccc(C(=O)N4CCc5ccccc5C4)cc3NC2=O)cc1,100,8,0,5,80,104,.,.,.
CCN(CC)S(=O)(=O)c1ccc(O)c(C(=O)OCC(=O)N2CCCc3ccccc32)c1,.,.,.,.,101,.,.,.,.
CC(C)N(c1ccccc1)c1ccc(NC(=O)COC(=O)CCN2C(=O)c3cccc([N+](=O)[O-])c3C2=O)cc1,90,-14,-2,32,105,48*[inhibitor],94,-7,93
Cc1ccc(NC(=O)NNC(=O)c2cccs2)cc1,94,-8,0,4,93,71*[inhibitor],102,0,106
CCCCNCC(=O)Nc1sc(C)c(C)c1C(=O)OCC,102,10,-2,8,98,79*[inhibitor],108,8,108
O=C(NCc1cccc(C(F)(F)F)c1)c1ccc2c(c1)OCCO2,104,2,8,1,.,101,.,.,.
O=C(NCC1CCCO1)C1CCCN1C(=O)NC1CCCCC1 (stereo unspecified),98,-3,-3,12,93,99,.,.,.
S=c1nc(-c2cc(Cl)ccc2Cl)[nH][nH]1,106,5,0,2,102,103,.,.,.
Cc1ccc(C2=CC(c3ccccc3)n3ncnc3N2)cc1 (stereo unspecified),108,9,5,-3,104,108,.,.,.
Cc1cccc(OCc2nn[nH]n2)c1C,108,9,9,-14,105,103,.,.,.
COc1ccc(N(CC(=O)NCc2ccc3c(c2)OCO3)C(=O)c2csnn2)cc1,98,-4,-2,3,98,102,.,.,.
O=C(CSCc1ccc(Cl)cc1)N/N=C/c1c(Cl)cccc1Cl,81,.,3,.,94,105,.,.,.
COc1ccc(C(=O)Nc2nc3nccc(-c4ccccc4)n3n2)cc1,108,-8,1,2,.,180*,102,4,103
CCOc1cc2[nH]c(=S)n(Cc3ccc(C(=O)NCCN(CC)CC)cc3)c(=O)c2cc1OCC,126,25,29*,15,106,107,113,4,103
COC(=O)CCCCCCCCC(O)C[N+]1(C)CCOCC1 (stereo unspecified),27*[inhibitor],2,-47,-22,104,22*[inhibitor],92,-5,96
Cc1nn(C)c(C)c1NC(=O)CSc1nc(Cc2ccccc2)nc2c1cnn2-c1ccccc1,81,8,-9,3,120,74*[inhibitor],101,3,100
O=C(C[C@@H]1C/C=C\CC[C@H](Cc2ccc(F)cc2)C(=O)OC[C@@H]2CCCN2C1=O)N[C@H](CO)Cc1ccccc1,.,15,.,19,100,.,.,.,.
COc1cccc(C2=NO[C@@H]3C(=O)N(Cc4ccccc4)C(=O)[C@H]23)c1OC,116,-1,7,15,.,128*,96,-4,98
CCOC(=O)c1c(C)[nH]c(C(=O)OCC(=O)NCc2ccco2)c1C,.,.,.,.,103,.,.,.,.
C=CCc1ccc(OCC(O)CN2CCCCC2C)c(OC)c1 (stereo unspecified),136*,18,42*,-10,105,104,123,15,101
SMILES,MEKK2 WT-MEK5,UBC13 inh,MEKK2mut PB1 HTS,Apaf-1 inh,Pemphigus Ab inh,MEKK3 PB1 HTS,MEKK2wt confirm,MEKK2mut-MEK5,MEKK3 confirm
CC(=O)c1ccc2c(c1)N(CCCN1CCC(CCO)CC1)c1ccccc1S2,.,15,.,14,98,.,.,.,.
Cc1nc2ccc(-c3nc4ccc(N)cc4[nH]3)cc2[nH]1,.,31,.,2,92,25*[inhibitor],104,12,98
COc1ccc(C2C3=C(CC(C)(C)CC3=O)Nc3c2c(=O)n(C)c(=O)n3C)cc1OC (stereo unspecified),119,19,1,-7,103,128*,108,1,104
O=C(Cn1cc(SCc2cccc(Cl)c2)c2ccccc21)N1CCOCC1,111,11,1,5,113,140*,101,-17,98
CCCCN(CC)CCCNC(=S)Nc1ccc2nc(N3CCN(C)CC3)cc(C)c2c1,142*,18,15,-5,105,97,142,21,108
O=C(Nc1cccc(NS(=O)(=O)c2ccc(S(=O)(=O)NC3CC3)cc2)c1)c1ccccn1,114,-5,5,6,105,124*,101,1,108
COc1ccc(C2=NN(C(=O)c3cccs3)C(c3ccccc3O)C2)cc1 (stereo unspecified),48,6,-15,32,106,50*[inhibitor],90,-8,96
CC(C)c1ccc2[nH]c(O)c(N=NC(=O)c3cccc(S(=O)(=O)Nc4ccccc4Cl)c3)c2c1,101,-28,-1,16,90,105,.,.,.
COc1cc(/C=C2/SC(=S)N(CC(=O)Nc3nc4ccccc4s3)C2=O)cc(OC)c1OC,71*[inhibitor],-27,-16,-7,102,89,80,-9,99
C=C(C)Cn1c(SCC)nc2ccccc2c1=O,106,1,4,8,103,103,.,.,.
O=CN1CCN(C(C(=O)NC2CCCCC2)c2cc3c(cc2[N+](=O)[O-])OCO3)CC1 (stereo unspecified),66,-11,-16,14,113,67,.,.,.
CN1c2ccccc2C(C)(C)C12C=Cc1cc(O)ccc1O2 (stereo unspecified),99,-23,6,10,102,107,.,.,.
CCC(C)(C(=O)NC1CCCCC1)N(C(=O)C1CCC(=O)N1)c1ccc(C)cc1 (stereo unspecified),102,-5,3,2,99,97,.,.,.
O=C(CSc1ncn[nH]1)c1cc2ccccc2o1,+,-1,+,-6,105,173*,90,-7,100
